# Measurements from different studies.
# pIC50: −log10 of the molar value.
# Organism: Escherichia coli
Structure (SMILES),effect on,method,strain,concentration,endpoint,result
C[C@H]1NCc2cc(-c3ccc4c(=O)c(C(=O)O)cn(C5CC5)c4c3OC(F)F)ccc21,microbial growth,broth dilution,,,MIC90,0.25 µg/mL
Cc1cc(/C=C2\Sc3ccccc3N2CCCN2CCC(C)CC2)c2ccccc2[n+]1C.[I-],microbial growth,broth dilution,ATCCBAA2469,,MIC,1 µg/mL
CC(C)CCCCCCCCCCCCCCCc1cc(O)cc(O)c1,microbial growth,,,,pIC50,4.15
COC(=O)c1cc(-c2cccc(NC(=O)Nc3ccc(F)cc3F)c2)on1,microbial growth,broth dilution,ATCC25922,,MIC,> 64 µg/mL
CCCCCCCCCCCC(=O)OC[C@H]1O[C@@H](n2cc(C)c(=O)[nH]c2=O)C[C@@H]1O,microbial killing,broth dilution,,,MBC,16 µg/mL
COc1c(N2C[C@@H]3CCCN[C@@H]3C2)c(F)cc2c(=O)c(C(=O)O)cn(C3CC3)c12,microbial growth,,,,MIC90,0.06 µg/mL
COC(=O)c1cc(-c2cccc(NC(=O)Nc3ccc(F)c(F)c3)c2)on1,microbial growth,broth dilution,ATCC25922,,MIC,> 64 µg/mL
CCC(CCCCCCCCCCc1cc(O)cc(O)c1)C(C)C (stereo not shown),microbial growth,,,,pIC50,4.46
O=C(Nc1cccc(-c2cc(C(=O)O)no2)c1)Nc1ccc(Cl)c(Cl)c1,microbial growth,broth dilution,ATCC25922,,MIC,> 64 µg/mL
CC(C)CCCCCCCCCCCCCCc1cc(O)cc(O)c1,microbial growth,,,,pIC50,4.33
O=C(O)c1cn(C2CC2)c2cc(N3CCNCC3)c(F)cc2c1=O,microbial killing,,,,MBC,0.019 µg/mL
COC(=O)c1cc(-c2cccc(NC(=S)Nc3ccc(F)cc3F)c2)on1,microbial growth,broth dilution,ATCC25922,,MIC,> 64 µg/mL
CC1(C)S[C@@H]2[C@H](NC(=O)[C@H](N)c3ccccc3)C(=O)N2[C@H]1C(=O)O,microbial growth,well diffusion,ATCC35218,60000 µg/mL,inhibition zone,15 mm
